Experimental data published in ChEMBL document CHEMBL1255555, “Parallel synthesis and anti-inflammatory activity of cyclic peptides cyclosquamosin D and Met-cherimolacyclopeptide B and their analogs” (2010).
Active and inactive are the calls of the source. No cut-off for these calls is given here. Residues, ends and D or L forms follow the SMILES beside them.

Columns and labels:
J774.A1 [1] = test: Antiinflammatory activity in mouse J774A1 cells assessed as inhibition of LPS-stimulated TNFalpha stimulation after 4 hrs by ELISA; assay type: functional, cell-based
Summary of the method: (§1)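 Murine macrophage J774A.1 cells in RPMI1640 with 10% heat-inactivated FBS, glutamine, pyruvate, nonessential amino acids, HEPES and 2-mercaptoethanol. Peptides, dissolved in DMSO, added for 1 h at 37 °C before LPS (0.1 µg/mL) for a further 4 or 6 h. IL-6 or TNF-α in supernatant measured by sandwich ELISA: biotinylated detection antibody, avidin-HRP, ABTS substrate, OD 405 nm.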

J774.A1 [2] = test: Antiinflammatory activity in mouse J774A1 cells assessed as inhibition of LPS-stimulated IL6 stimulation after 4 hrs by ELISA; assay type: functional; summary of the method: as §1

| SMILES | Activity (J774.A1 [1]) | Activity (J774.A1 [2]) | Activity (J774.A1 [2]; record 2) |
| --- | --- | --- | --- |
| CC[C@@H](C)[C@@H]1NC(=O)[C@@H]2CCCN2C(=O)[C@H](CC(C)C)NC(=O)[C@H](C)NC(=O)CNC(=O)[C@H]([C@@H](C)O)NC(=O)[C@H](CCC(N)=O)NC(=O)[C@@H]2CCCN2C1=O | Active | Active | – |
| CC(C)C[C@@H]1NC(=O)[C@H](C(C)C)NC(=O)[C@H](C)NC(=O)CNC(=O)[C@@H]2CCCN2C(=O)[C@H](Cc2ccc(O)cc2)NC(=O)[C@H](Cc2ccc(O)cc2)NC(=O)[C@H](CO)NC1=O (cyclo(AVLSYYPG)) | – | Active | – |
| CC(C)C[C@@H]1NC(=O)[C@H](C(C)C)NC(=O)CNC(=O)[C@H](C)NC(=O)[C@@H]2CCCN2C(=O)[C@H](Cc2ccc(O)cc2)NC(=O)[C@H](Cc2ccc(O)cc2)NC(=O)[C@H](CO)NC1=O (cyclo(AGVLSYYP)) | Active | Active | – |
| COc1ccc(C[C@@H]2NC(=O)[C@H](Cc3ccc(O)cc3)NC(=O)[C@H](CO)NC(=O)[C@H](CC(C)C)NC(=O)[C@H](C(C)C)NC(=O)CNC(=O)CNC(=O)[C@@H]3CCCN3C2=O)cc1 (cyclo(GGVLSYY(Me)P)) | inactive | Active | 25% |
| CC[C@H](C)[C@@H]1NC(=O)[C@@H]2CCCN2C(=O)[C@H](CC(C)C)NC(=O)[C@H](CCSC)NC(=O)[C@H](C)NC(=O)[C@H]([C@@H](C)O)NC(=O)[C@H](CCC(N)=O)NC(=O)[C@@H]2CCCN2C1=O (cyclo(AMLPIPQT)) | Active | Active | – |
